Results taken from ChEMBL document CHEMBL4033783, “Adventures in Scaffold Morphing: Discovery of Fused Ring Heterocyclic Checkpoint Kinase 1 (CHK1) Inhibitors” (J Med Chem, 2018).
Values after ≈ are worked out from the molar mass of the structure shown. Blank lines part the entries; values can stand above or below the compound they belong to.

Legend:
[1] = target: T1, Serine/threonine-protein kinase Chk1 (Homo sapiens, UniProt O14757); assay: Inhibition of CHK1 (unknown origin)
T1 sequence (O14757 whole entry): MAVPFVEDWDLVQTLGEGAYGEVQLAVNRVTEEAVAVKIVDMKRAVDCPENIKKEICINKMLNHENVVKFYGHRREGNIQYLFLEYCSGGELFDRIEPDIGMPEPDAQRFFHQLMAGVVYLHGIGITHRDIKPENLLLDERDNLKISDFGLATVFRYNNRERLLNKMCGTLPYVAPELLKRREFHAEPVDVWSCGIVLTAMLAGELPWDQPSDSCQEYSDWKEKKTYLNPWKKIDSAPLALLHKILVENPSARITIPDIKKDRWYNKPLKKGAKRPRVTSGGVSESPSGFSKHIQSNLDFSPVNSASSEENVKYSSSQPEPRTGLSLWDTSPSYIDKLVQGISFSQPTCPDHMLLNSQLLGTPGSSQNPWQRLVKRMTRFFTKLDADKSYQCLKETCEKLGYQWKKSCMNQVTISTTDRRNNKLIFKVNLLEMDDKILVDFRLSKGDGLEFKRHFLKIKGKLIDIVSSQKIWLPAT

[2] = Intrinsic clearance in Sprague-Dawley rat liver microsomes at […] after 2 mins in presence of NADPH by HPLC analysis; assay type: ADME, Microsome
[3] = tested on: Liver; assay: Intrinsic clearance in human liver microsomes; assay type: ADME, microsome
[4] = target: Voltage-gated inwardly rectifying potassium channel KCNH2 (Homo sapiens, UniProt Q12809)
Sequence of Voltage-gated inwardly rectifying potassium channel KCNH2 (Q12809 whole entry): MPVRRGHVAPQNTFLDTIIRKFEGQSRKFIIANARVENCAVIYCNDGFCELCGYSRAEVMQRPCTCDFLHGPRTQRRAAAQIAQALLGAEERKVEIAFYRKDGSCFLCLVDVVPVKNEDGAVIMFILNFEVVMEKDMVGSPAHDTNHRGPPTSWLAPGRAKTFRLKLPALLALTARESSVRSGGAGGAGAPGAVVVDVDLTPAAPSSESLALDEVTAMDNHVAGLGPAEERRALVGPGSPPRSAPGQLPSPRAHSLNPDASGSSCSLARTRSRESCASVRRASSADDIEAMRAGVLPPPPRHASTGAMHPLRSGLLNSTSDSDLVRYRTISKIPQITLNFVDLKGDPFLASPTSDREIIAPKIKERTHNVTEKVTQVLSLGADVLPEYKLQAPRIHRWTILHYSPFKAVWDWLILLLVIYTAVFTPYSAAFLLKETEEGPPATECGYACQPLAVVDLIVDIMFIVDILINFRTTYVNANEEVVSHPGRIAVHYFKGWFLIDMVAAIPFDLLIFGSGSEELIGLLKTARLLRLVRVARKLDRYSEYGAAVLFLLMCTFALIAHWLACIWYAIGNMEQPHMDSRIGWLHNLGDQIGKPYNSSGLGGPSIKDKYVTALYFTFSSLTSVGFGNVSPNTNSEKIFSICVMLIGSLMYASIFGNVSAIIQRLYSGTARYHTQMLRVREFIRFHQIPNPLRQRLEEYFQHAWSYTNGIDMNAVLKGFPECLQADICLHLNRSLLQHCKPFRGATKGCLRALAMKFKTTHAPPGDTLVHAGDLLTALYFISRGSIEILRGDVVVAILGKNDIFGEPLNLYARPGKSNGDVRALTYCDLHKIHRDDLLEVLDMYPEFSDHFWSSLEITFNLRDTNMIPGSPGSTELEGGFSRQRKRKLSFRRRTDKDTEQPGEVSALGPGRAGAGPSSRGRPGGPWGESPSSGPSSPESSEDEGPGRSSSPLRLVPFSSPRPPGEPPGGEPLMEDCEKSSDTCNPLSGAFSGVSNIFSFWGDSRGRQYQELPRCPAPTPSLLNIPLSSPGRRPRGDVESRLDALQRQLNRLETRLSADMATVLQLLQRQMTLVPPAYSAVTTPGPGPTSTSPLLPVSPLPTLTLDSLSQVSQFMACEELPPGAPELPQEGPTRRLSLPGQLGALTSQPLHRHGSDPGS

[5] = Aqueous solubility of the compound in pH 7.4 phosphate buffer by LC-UV analysis; assay type: physicochemical
[6] = tested on: MDA-MB-231; assay: Antiproliferative activity against human MDA-MB-231 cells; assay type: functional; conditions: for GI50: Homo sapiens, MDA-MB-231
How it was run: (§1)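 Proliferation-inhibition concentration-response in the tumour cell lines, run as part of a gemcitabine potentiation assay, with the compound tested as a single agent without gemcitabine. Single-agent GI50 and GI25 were derived from the response curves. Values are the mean of two duplicated runs.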

[7] = tested on: SW-620; assay: Antiproliferative activity against human SW620 cells; assay type: functional; conditions: for GI50: Homo sapiens, SW-620; how it was run: as §1
[8] = Half life in iv dosed mouse plasma; assay type: ADME, organism-based
[9] = Half life in iv dosed rat plasma; assay type: ADME, organism-based
[10] = Clearance in iv dosed mouse plasma; assay type: ADME, organism-based
[11] = Clearance in iv dosed rat plasma; assay type: ADME, organism-based
[12] = Clearance in iv dosed dog plasma; assay type: ADME, organism-based, Canis lupus familiaris
[13] = Half life in iv dosed dog plasma; assay type: ADME, organism-based, Canis lupus familiaris
[14] = Volume of distribution at steady state in iv dosed dog plasma; assay type: ADME, organism-based, Canis lupus familiaris; conditions: read-out: Vdss
[15] = Volume of distribution at steady state in iv dosed mouse plasma; assay type: ADME, organism-based; conditions: read-out: Vdss
[16] = Volume of distribution at steady state in iv dosed rat plasma; assay type: ADME, organism-based; conditions: read-out: Vdss
[17] = target: T2, Serine/threonine-protein kinase Chk1 (Homo sapiens) (UniProt O14757)
T2 sequence (whole entry): T1 sequence (O14757 whole entry)

[18] = target: T2, Serine/threonine-protein kinase Chk1 (Homo sapiens); remark: listed apart in the source
[19] = target: T2, Serine/threonine-protein kinase Chk1 (Homo sapiens); remark: listed apart in the source
[20] = tested on: NCI-H460; assay: Antiproliferative activity against human H460 cells harboring dominant negative p53 construct; assay type: functional; conditions: for GI50: Homo sapiens, NCI-H460; how it was run: as §1
[21] = tested on: HCT-116; assay: Abrogation of topotecan-induced G2 phase arrest in human HCT116 cells xenografted in mouse hollow fiber model assessed as ratio of cell levels at G2 phase to G1 phase at 10 mg/kg, iv after 30 hrs relative to control; assay type: functional

IC50 [1]: 56 nM | intrinsic clearance [2]: 11 µL/min/mg | intrinsic clearance (CLint) [3]: < 5 µL/min/mg
SMILES: NC(=O)c1cnc(SC2CCCNC2)c2cc(-c3ccccc3)sc12 (racemic)
IC50 [4]: 4900 nM

IC50 [1]: 24 nM
SMILES: NC(=O)c1cnc(N[C@H]2CCCNC2)c2cc(-n3ccnc3)sc12

IC50 [1]: 2600 nM
SMILES: NC(=O)c1cnc(N[C@H]2CCCNC2)c2sc(-c3ccccc3)cc12
IC50 [4]: > 31600 nM

IC50 [1]: 69 nM
SMILES: C[C@@H]1NCCC[C@@H]1Nc1ncc(C(N)=O)c2sc(-c3ccccc3)cc12
IC50 [4]: 5900 nM

IC50 [1]: 83 nM | intrinsic clearance [2]: > 120 µL/min/mg | intrinsic clearance (CLint) [3]: 35 µL/min/mg
SMILES: NC(=O)c1cnc(O[C@H]2CCCNC2)c2cc(-c3ccccc3)sc12

IC50 [1]: 10 nM
SMILES: NC(=O)c1cnc(N[C@H]2CNCC[C@@H]2O)c2cc(-c3ccccc3)sc12 (racemic)
IC50 [4]: > 31600 nM

IC50 [1]: 23 nM | solubility [5]: 380 µM (≈ 134 µg/mL)
SMILES: NC(=O)c1ccc(N[C@H]2CCCNC2)c2cc(-c3ccc(F)cc3)[nH]c12
IC50 [4]: 6700 nM

IC50 [1]: 35 nM
SMILES: CCN(c1ncc(C(N)=O)c2sc(-c3ccccc3)cc12)[C@H]1CCCNC1
IC50 [4]: 2400 nM

IC50 [1]: 31 nM | solubility [5]: 280 µM (≈ 93.6 µg/mL) | intrinsic clearance [2]: 120 µL/min/mg | intrinsic clearance (CLint) [3]: 21 µL/min/mg
SMILES: NC(=O)c1ccc(N[C@H]2CCCNC2)c2cc(-c3ccccc3)[nH]c12
IC50 [4]: 11600 nM

IC50 [1]: 79 nM
SMILES: NC(=O)c1cnc(N(CCO)[C@H]2CCCNC2)c2cc(-c3ccccc3)sc12
IC50 [4]: > 31600 nM

IC50 [1]: 6 nM | solubility [5]: 980 µM (≈ 351 µg/mL) | intrinsic clearance [2]: 72 µL/min/mg | intrinsic clearance (CLint) [3]: 29 µL/min/mg
SMILES: NC(=O)c1cnc(N[C@H]2CCCNC2)c2cc(-c3ccsc3)sc12
IC50 [4]: 28000 nM

IC50 [1]: 21 nM
SMILES: C[C@@H]1CC[C@H](Nc2ncc(C(N)=O)c3sc(-c4ccccc4)cc23)CN1 (racemic)

IC50 [1]: 14 nM
SMILES: NC(=O)c1cnc(N[C@H]2CCCNC2)c2cc(-c3cnn(Cc4ccccc4)c3)sc12

SMILES: C[C@H]1NCCC[C@@H]1Nc1ncc(C(N)=O)c2sc(-c3ccccc3)cc12
IC50 [1]: 6 nM | intrinsic clearance [2]: < 10 µL/min/mg | intrinsic clearance (CLint) [3]: < 5 µL/min/mg | GI25 [6]: 150 nM | GI50 [6]: 306 nM | GI25 [7]: 360 nM | GI50 [7]: 725 nM | half-life [8]: 3.4 h | half-life [9]: 5.1 h | clearance [10]: 29 mL/min/kg | clearance [11]: 105 mL/min/kg | clearance [12]: 10 mL/min/kg | half-life [13]: 9.4 h | Vd [14]: 7.1 L/kg | Vd [15]: 4.6 L/kg | Vd [16]: 24 L/kg | IC50 [4]: > 31600 nM | PF [17]: 5 | PF [18]: 11 | PF [19]: 124

IC50 [1]: 25 nM | intrinsic clearance [2]: 37 µL/min/mg | intrinsic clearance (CLint) [3]: 10 µL/min/mg
SMILES: CN(c1ncc(C(N)=O)c2sc(-c3ccccc3)cc12)[C@H]1CCCNC1
IC50 [4]: 2700 nM

IC50 [1]: 20 nM
SMILES: NC(=O)c1cnc(N[C@H]2CCCNC2)c2cc(-c3cn[nH]c3)sc12

IC50 [1]: 83 nM
SMILES: NC(=O)c1cnc(N[C@H]2CCCN[C@@H]2CCO)c2cc(-c3ccccc3)sc12 (racemic)
IC50 [4]: > 31600 nM

SMILES: NC(=O)Nc1sc(-c2ccccc2)cc1C(=O)N[C@H]1CCCNC1
solubility [5]: > 2000 µM | GI25 [6]: 300 nM | GI50 [6]: 596 nM | GI25 [7]: 420 nM | GI50 [7]: 839 nM | GI25 [20]: 620 nM | GI50 [20]: 1230 nM | IC50 [4]: > 31600 nM | PF [17]: 9 | PF [18]: 11 | PF [19]: 67

SMILES: Nc1ccn([C@@H]2O[C@H](CO)[C@@H](O)C2(F)F)c(=O)n1 [GEMCITABINE]
GI50 [6]: 251 nM | GI50 [7]: 840 nM | GI50 [20]: 2080 nM

SMILES: NC(=O)c1cnc(N[C@H]2CCCNC2)c2cc(-c3cccc(F)c3)sc12
IC50 [1]: 12 nM | solubility [5]: 334 µM (≈ 124 µg/mL) | GI25 [6]: 320 nM | GI50 [6]: 641 nM | GI25 [7]: 420 nM | GI50 [7]: 841 nM | GI25 [20]: 1450 nM | GI50 [20]: 2900 nM | half-life [8]: 8.5 h | half-life [9]: 4.4 h | clearance [10]: 28 mL/min/kg | clearance [11]: 196 mL/min/kg | clearance [12]: 10 mL/min/kg | half-life [13]: 5.1 h | Vd [14]: 4.4 L/kg | Vd [15]: 4.6 L/kg | Vd [16]: 54.3 L/kg | PF [17]: 4 | PF [18]: 11 | PF [19]: 38

IC50 [1]: 15 nM | solubility [5]: 320 µM (≈ 118 µg/mL)
SMILES: NC(=O)c1ccc(N[C@H]2CCCNC2)c2cc(-c3ccc(Cl)cc3)[nH]c12
IC50 [4]: 4100 nM

SMILES: NC(=O)c1cnc(N[C@H]2CCCNC2)c2cc(-c3ccccc3)sc12
IC50 [1]: 7 nM | solubility [5]: > 1000 µM | intrinsic clearance [2]: 32 µL/min/mg | intrinsic clearance (CLint) [3]: 9.2 µL/min/mg | GI25 [6]: 270 nM | GI50 [6]: 536 nM | GI25 [7]: 490 nM | GI50 [7]: 970 nM | GI25 [20]: 900 nM | GI50 [20]: 1800 nM | half-life [8]: 1.5 h | half-life [9]: 3.1 h | clearance [10]: 45 mL/min/kg | clearance [11]: 295 mL/min/kg | clearance [12]: 11 mL/min/kg | half-life [13]: 5.4 h | Vd [14]: 3.7 L/kg | Vd [15]: 4 L/kg | Vd [16]: 75 L/kg | Ratio [21]: 3.2 | IC50 [4]: 19700 nM | PF [17]: 5 | PF [18]: 12 | PF [19]: 28

IC50 [1]: 12 nM
SMILES: C[C@@H]1CC[C@H](Nc2ncc(C(N)=O)c3sc(-c4ccccc4)cc23)[C@H](C)N1 (racemic)
IC50 [4]: 8400 nM

IC50 [1]: 9 nM
SMILES: NC(=O)c1ccc(N[C@H]2CCCNC2)c2cc(-c3cccc(F)c3)[nH]c12
IC50 [4]: 7700 nM

IC50 [1]: 15 nM | solubility [5]: > 1000 µM | intrinsic clearance [2]: 36 µL/min/mg | intrinsic clearance (CLint) [3]: 9.1 µL/min/mg
SMILES: NC(=O)c1cnc(N[C@H]2CCCNC2)c2cc(-c3cccs3)sc12
IC50 [4]: > 30000 nM

IC50 [1]: 660 nM
SMILES: NC(=O)c1cnc(N(CCc2ccccc2)[C@H]2CCCNC2)c2cc(-c3ccccc3)sc12

IC50 [1]: 6 nM
SMILES: Cn1cc(-c2cc3c(N[C@H]4CCCNC4)ncc(C(N)=O)c3s2)cn1

IC50 [1]: 330 nM | solubility [5]: > 1000 µM
SMILES: NC(=O)c1cnc(N[C@H]2CCCNC2)c2cc(-c3ccccc3)oc12

IC50 [1]: 140 nM
SMILES: CN1CCC[C@H](Nc2ncc(C(N)=O)c3sc(-c4ccccc4)cc23)C1

IC50 [1]: 6800 nM
SMILES: NC(=O)c1cnc(N[C@H]2CCCNC2)c2sc(-c3cccc(F)c3)cc12
